# Laboratory results reported in article PMC12495087 (ESMO Open, 2025).
# Assay: phase I study BOS172738-01: safety and tolerability
# Type: in vivo, human
# Conditions: for patients who discontinued study treatment due to AEs: interim cut-off
# Method in brief: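 Patients received at least one dose of oral drug given once daily in 28-day cycles. Part A escalated 10–150 mg, by accelerated titration (dose doubling) and then 3+3 Fibonacci steps; part B used 75 mg. AEs were graded by CTCAE v4.03 from first dose to 31 days after last dose. DLTs counted in cycle 1. Missing causality was scored as related and missing grade as grade 3.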
# [1] = part A, all dose levels, n = 67
# [2] = part B, RET gene-fusion NSCLC, 75 mg, n = 20
# [3] = part B, RET gene-mutant MTC, 75 mg, n = 7
structure (smiles),measurement,setting,value
COc1cc2cc(-c3ccc(CC(=O)Nc4cc(C(C)(C)C(F)(F)F)no4)cn3)cnc2cc1OC [BOS172738],"TEAE related to BOS, any",[1],61 (91) n (%)
same,"TEAE related to BOS, grade ≥3",[1],39 (58) n (%)
same,patients who discontinued study treatment due to AEs,"part A, % of 69 screened",18 (26%) n (%)
same,Any TEAE,"part B total, n = 50",50 (100) n (%)
same,Any TEAE leading to BOS discontinuation,"part B total, n = 50",7 (14) n (%)
same,Any TEAE leading to BOS dose interruption,"part B total, n = 50",33 (66) n (%)
same,Any TEAE leading to BOS dose reduction,"part B total, n = 50",10 (20) n (%)
same,Any TEAE leading to study discontinuation,"part B total, n = 50",7 (14) n (%)
same,Any TEAE related to BOS leading to BOS discontinuation,"part B total, n = 50",2 (4) n (%)
same,Any TEAE related to BOS leading to study discontinuation,"part B total, n = 50",1 (2) n (%)
same,Any TEAE resulting in death,"part B total, n = 50",2 (4) n (%)
same,"Any TEAE, grade ≥3","part B total, n = 50",41 (82) n (%)
same,Serious TEAEs related to BOS,"part B total, n = 50",2 (4) n (%)
same,"Serious TEAEs, any","part B total, n = 50",28 (56) n (%)
same,"TEAE related to BOS, CTCAE grade ≥3: Anemia","part B total, n = 50",3 (6) n (%)
same,"TEAE related to BOS, CTCAE grade ≥3: Asthenia","part B total, n = 50",0 n (%)
same,"TEAE related to BOS, CTCAE grade ≥3: Blood creatinine phosphokinase increased","part B total, n = 50",10 (20) n (%)
same,"TEAE related to BOS, CTCAE grade ≥3: Diarrhea","part B total, n = 50",0 n (%)
same,"TEAE related to BOS, CTCAE grade ≥3: Hypophosphatemia","part B total, n = 50",3 (6) n (%)
same,"TEAE related to BOS, CTCAE grade ≥3: Lymphopenia","part B total, n = 50",2 (4) n (%)
same,"TEAE related to BOS, CTCAE grade ≥3: Muscular weakness","part B total, n = 50",0 n (%)
same,"TEAE related to BOS, CTCAE grade ≥3: Myositis","part B total, n = 50",0 n (%)
same,"TEAE related to BOS, CTCAE grade ≥3: Neutropenia","part B total, n = 50",0 n (%)
same,"TEAE related to BOS, CTCAE grade ≥3: Neutrophil count decreased","part B total, n = 50",7 (14) n (%)
same,"TEAE related to BOS, any","part B total, n = 50",38 (76) n (%)
same,"TEAE related to BOS, grade ≥3","part B total, n = 50",24 (48) n (%)
same,Any TEAE,"part B, Other, 75 mg, n = 23",23 (100) n (%)
same,Any TEAE leading to BOS discontinuation,"part B, Other, 75 mg, n = 23",5 (22) n (%)
same,Any TEAE leading to BOS dose interruption,"part B, Other, 75 mg, n = 23",11 (48) n (%)
same,Any TEAE leading to BOS dose reduction,"part B, Other, 75 mg, n = 23",4 (17) n (%)
same,Any TEAE leading to study discontinuation,"part B, Other, 75 mg, n = 23",3 (13) n (%)
same,Any TEAE related to BOS leading to BOS discontinuation,"part B, Other, 75 mg, n = 23",1 (4) n (%)
same,Any TEAE related to BOS leading to study discontinuation,"part B, Other, 75 mg, n = 23",0 n (%)
same,Any TEAE resulting in death,"part B, Other, 75 mg, n = 23",1 (4) n (%)
same,"Any TEAE, grade ≥3","part B, Other, 75 mg, n = 23",16 (70) n (%)
same,Serious TEAEs related to BOS,"part B, Other, 75 mg, n = 23",1 (4) n (%)
same,"Serious TEAEs, any","part B, Other, 75 mg, n = 23",17 (74) n (%)
same,"TEAE related to BOS, CTCAE grade ≥3: Anemia","part B, Other, 75 mg, n = 23",1 (4) n (%)
same,"TEAE related to BOS, CTCAE grade ≥3: Asthenia","part B, Other, 75 mg, n = 23",0 n (%)
same,"TEAE related to BOS, CTCAE grade ≥3: Blood creatinine phosphokinase increased","part B, Other, 75 mg, n = 23",0 n (%)
same,"TEAE related to BOS, CTCAE grade ≥3: Diarrhea","part B, Other, 75 mg, n = 23",0 n (%)
same,"TEAE related to BOS, CTCAE grade ≥3: Hypophosphatemia","part B, Other, 75 mg, n = 23",1 (4) n (%)
same,"TEAE related to BOS, CTCAE grade ≥3: Lymphopenia","part B, Other, 75 mg, n = 23",1 (4) n (%)
same,"TEAE related to BOS, CTCAE grade ≥3: Muscular weakness","part B, Other, 75 mg, n = 23",0 n (%)
same,"TEAE related to BOS, CTCAE grade ≥3: Myositis","part B, Other, 75 mg, n = 23",0 n (%)
same,"TEAE related to BOS, CTCAE grade ≥3: Neutropenia","part B, Other, 75 mg, n = 23",0 n (%)
same,"TEAE related to BOS, CTCAE grade ≥3: Neutrophil count decreased","part B, Other, 75 mg, n = 23",1 (4) n (%)
same,"TEAE related to BOS, any","part B, Other, 75 mg, n = 23",11 (48) n (%)
same,"TEAE related to BOS, grade ≥3","part B, Other, 75 mg, n = 23",4 (17) n (%)
same,Any TEAE,[2],20 (100) n (%)
same,Any TEAE leading to BOS discontinuation,[2],1 (5) n (%)
same,Any TEAE leading to BOS dose interruption,[2],17 (85) n (%)
same,Any TEAE leading to BOS dose reduction,[2],4 (20) n (%)
same,Any TEAE leading to study discontinuation,[2],3 (15) n (%)
same,Any TEAE related to BOS leading to BOS discontinuation,[2],0 n (%)
same,Any TEAE related to BOS leading to study discontinuation,[2],0 n (%)
same,Any TEAE resulting in death,[2],1 (5) n (%)
same,"Any TEAE, grade ≥3",[2],19 (95) n (%)
same,Serious TEAEs related to BOS,[2],1 (5) n (%)
same,"Serious TEAEs, any",[2],9 (45) n (%)
same,"TEAE related to BOS, CTCAE grade ≥3: Anemia",[2],2 (10) n (%)
same,"TEAE related to BOS, CTCAE grade ≥3: Asthenia",[2],0 n (%)
same,"TEAE related to BOS, CTCAE grade ≥3: Blood creatinine phosphokinase increased",[2],8 (40) n (%)
same,"TEAE related to BOS, CTCAE grade ≥3: Diarrhea",[2],0 n (%)
same,"TEAE related to BOS, CTCAE grade ≥3: Hypophosphatemia",[2],0 n (%)
same,"TEAE related to BOS, CTCAE grade ≥3: Lymphopenia",[2],1 (5) n (%)
same,"TEAE related to BOS, CTCAE grade ≥3: Muscular weakness",[2],0 n (%)
same,"TEAE related to BOS, CTCAE grade ≥3: Myositis",[2],0 n (%)
same,"TEAE related to BOS, CTCAE grade ≥3: Neutropenia",[2],0 n (%)
same,"TEAE related to BOS, CTCAE grade ≥3: Neutrophil count decreased",[2],5 (25) n (%)
same,"TEAE related to BOS, any",[2],20 (100) n (%)
same,"TEAE related to BOS, grade ≥3",[2],14 (70) n (%)
same,Any TEAE,[3],7 (100) n (%)
same,Any TEAE leading to BOS discontinuation,[3],1 (14) n (%)
same,Any TEAE leading to BOS dose interruption,[3],5 (71) n (%)
same,Any TEAE leading to BOS dose reduction,[3],2 (29) n (%)
same,Any TEAE leading to study discontinuation,[3],1 (14) n (%)
same,Any TEAE related to BOS leading to BOS discontinuation,[3],1 (14) n (%)
same,Any TEAE related to BOS leading to study discontinuation,[3],1 (14) n (%)
same,Any TEAE resulting in death,[3],0 n (%)
same,"Any TEAE, grade ≥3",[3],6 (86) n (%)
same,Serious TEAEs related to BOS,[3],0 n (%)
same,"Serious TEAEs, any",[3],2 (29) n (%)
same,"TEAE related to BOS, CTCAE grade ≥3: Anemia",[3],0 n (%)
same,"TEAE related to BOS, CTCAE grade ≥3: Asthenia",[3],0 n (%)
same,"TEAE related to BOS, CTCAE grade ≥3: Blood creatinine phosphokinase increased",[3],2 (29) n (%)
same,"TEAE related to BOS, CTCAE grade ≥3: Diarrhea",[3],0 n (%)
same,"TEAE related to BOS, CTCAE grade ≥3: Hypophosphatemia",[3],2 (29) n (%)
same,"TEAE related to BOS, CTCAE grade ≥3: Lymphopenia",[3],0 n (%)
same,"TEAE related to BOS, CTCAE grade ≥3: Muscular weakness",[3],0 n (%)
same,"TEAE related to BOS, CTCAE grade ≥3: Myositis",[3],0 n (%)
same,"TEAE related to BOS, CTCAE grade ≥3: Neutropenia",[3],0 n (%)
same,"TEAE related to BOS, CTCAE grade ≥3: Neutrophil count decreased",[3],1 (14) n (%)
same,"TEAE related to BOS, any",[3],7 (100) n (%)
same,"TEAE related to BOS, grade ≥3",[3],6 (86) n (%)
same,patients who discontinued study treatment due to AEs,"part B, % of 54 screened",7 (13%) n (%)
same,BOS172738-related TEAEs,"parts A and B, final cut-off",85%
same,"BOS172738-related TEAEs, grade ≥3","parts A and B, final cut-off",54%
same,BOS172738-related grade ≥3 anemia,"parts A and B, final cut-off",9%
same,BOS172738-related grade ≥3 blood creatine phosphokinase increased,"parts A and B, final cut-off",25%
same,BOS172738-related grade ≥3 neutrophil count decreased,"parts A and B, final cut-off",10%
same,patients with at least one TEAE,"parts A and B, final data cut-off",100%
same,elevated blood creatine phosphokinase leading to dose interruption,pooled data,28%
same,elevated blood creatine phosphokinase leading to dose reduction,pooled data,17%
same,elevated blood creatine phosphokinase leading to treatment discontinuation,pooled data,2%
